Key:
[1] = target: Apoptosis regulator Bcl-2 (Homo sapiens, UniProt P10415); assay: Displacement of FAM-Bid BH3 peptide from recombinant Bcl-2 (unknown origin) expressed in Escherichia coli BL21 after 10 mins by fluorescence polarization assay
[2] = target: Induced myeloid leukemia cell differentiation protein Mcl-1 (Homo sapiens, UniProt Q07820); assay: Displacement of FAM-Bid BH3 peptide from recombinant Mcl-1 (unknown origin) expressed in Escherichia coli BL21 after 10 mins by fluorescence polarization assay
In short: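 Mcl-1 FP competition: 55 nM protein with 20 nM FAM-Bid BH3 peptide in 25 mM Tris pH 8.0, 150 mM NaCl, 2 min preincubation. Compounds added as serial dilutions from 10 mM DMSO stock, 10 min incubation, polarization measured. Tracer Kd 13 nM. Ki derived by Wang FP-assay equation.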

Apoptosis regulator Bcl-2, sequence (P10415 whole entry): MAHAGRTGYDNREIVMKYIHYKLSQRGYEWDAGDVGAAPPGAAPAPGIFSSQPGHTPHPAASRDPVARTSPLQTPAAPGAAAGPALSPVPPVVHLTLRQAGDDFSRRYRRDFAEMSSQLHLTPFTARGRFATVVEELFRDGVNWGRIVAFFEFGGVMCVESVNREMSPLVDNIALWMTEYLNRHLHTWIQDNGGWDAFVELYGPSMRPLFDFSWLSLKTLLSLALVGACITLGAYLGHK
Induced myeloid leukemia cell differentiation protein Mcl-1, sequence (Q07820 whole entry): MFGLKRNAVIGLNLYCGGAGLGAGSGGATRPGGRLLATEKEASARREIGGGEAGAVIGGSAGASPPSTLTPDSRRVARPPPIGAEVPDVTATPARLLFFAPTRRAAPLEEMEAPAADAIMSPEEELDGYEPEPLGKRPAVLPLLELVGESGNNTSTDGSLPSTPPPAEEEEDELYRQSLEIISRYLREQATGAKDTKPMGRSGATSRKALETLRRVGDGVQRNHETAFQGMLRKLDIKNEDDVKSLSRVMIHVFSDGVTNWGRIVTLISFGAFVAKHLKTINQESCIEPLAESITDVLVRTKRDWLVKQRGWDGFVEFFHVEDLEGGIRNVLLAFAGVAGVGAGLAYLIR

Structure (SMILES) | Ki [1] | Ki [2]
O=C1c2ccccc2C(=O)c2c1cc(O)c(O)c2O | 1320 nM | 1210 nM
CCCCNC(=O)c1cc(O)c(O)c(O)c1NC(=O)c1ccccc1 | 1920 nM | 1980 nM
O=C(Nc1c(C(=O)NCc2ccccc2)cc(O)c(O)c1O)c1ccccc1 | 1320 nM | 2820 nM
O=C(Nc1c(C(=O)NCCCc2ccccc2)cc(O)c(O)c1O)c1ccccc1 | 8040 nM | 3240 nM
O=c1[nH]cnc2c(O)c(O)c(O)cc12 | 9280 nM | 5980 nM

Other lines, results leading:

Ki [1] | Ki [2] | Structure (SMILES)
1110 nM | 609 nM | CC(C)c1ccc(O)c(Cn2c(-c3ccccc3)nc3c(O)c(O)c(O)cc3c2=O)c1
959 nM | 1210 nM | O=c1c2cc(O)c(O)c(O)c2nc(-c2ccccc2)n1Cc1ccccc1
179 nM | 123 nM | Cc1ccc(O)c(Cn2c(-c3ccccc3)nc3c(O)c(O)c(O)cc3c2=O)c1

— ChEMBL document CHEMBL2434895, “Design and application of a rigid quinazolone scaffold based on two-face Bim α-helix mimicking” (Eur J Med Chem, 2013)
